Assay results gathered from unrelated publications.
Each line is one published result; the experiments were not run side by side. pEC50, pIC50: −log10 of the molar value.
Organism: Plasmodium falciparum
Observed: parasite growth

Compound	assay	system	setting	endpoint	result
O=C(/C=C/c1cn(Cc2cn(-c3ccnc4cc(Cl)ccc34)nn2)c2ccccc12)c1ccccc1Br	SYBR Green	3D7	10 µM, blood stage	inhibition	47.4%
O=C1C(NCCc2ccc(O)cc2)=CC2=NCCc3c[nH]c1c32	SYBR Green	W2	blood stage	pIC50	6.32
O=C(/C=C/c1cn(Cc2cn(-c3ccnc4cc(Cl)ccc34)nn2)c2ccccc12)c1ccccc1[N+](=O)[O-]	SYBR Green	3D7	5 µM, blood stage	inhibition	-5.03%
CCOC(=O)C1=C(C)NC2=C(C(=O)CC(c3ccc(Cl)c(OC)c3)C2)C1c1ccccc1Cl (stereo not shown)	SYBR Green	3D7	blood stage	pEC50	~7.70
O=C1c2[nH]cc3c2C(=NCC3)c2c(-c3ccc(O)cc3)c[nH]c21	SYBR Green	W2	blood stage	pIC50	5.34
O=C(/C=C/c1cn(Cc2cn(-c3ccnc4cc(Cl)ccc34)nn2)c2ccccc12)c1cccs1	SYBR Green	3D7	5 µM, blood stage	inhibition	32.1%
Cn1cc2c3c1C(=O)C(NCCc1ccc(O)cc1)=CC3=NCC2	SYBR Green	DD2	blood stage	pIC50	5.62
COc1ccccc1C(=O)/C=C/c1cn(Cc2cn(-c3ccnc4cc(Cl)ccc34)nn2)c2ccccc12	SYBR Green	–	drug-resistant strain, blood stage	pIC50	5.46
Cc1cc(Nc2ccc(S(F)(F)(F)(F)F)cc2)n2nc(C(C)(F)F)nc2n1	SYBR Green	–	72 h	pEC50	8.24
O=C(/C=C/c1cn(Cc2cn(-c3ccnc4cc(Cl)ccc34)nn2)c2ccccc12)c1ccccc1	SYBR Green	3D7	5 µM, blood stage	inhibition	-3.08%
COCC(=O)N1CCC[C@H](C(=O)NCc2nc(-c3cccnc3)cs2)C1	SYBR Green	DD2	72 h, blood stage	pEC50	7.04
COC(CNC1=CC2=NCCc3c[nH]c(c32)C1=O)c1c[nH]c2ccccc12 (stereo not shown)	SYBR Green	W2	blood stage	pIC50	5.95
O=C(/C=C/c1cn(Cc2cn(-c3ccnc4cc(Cl)ccc34)nn2)c2ccccc12)c1ccc(Br)cc1	SYBR Green	3D7	10 µM, blood stage	inhibition	37.4%
CCOCC(=O)N1CCC[C@H](C(=O)NCc2nc(-c3ccccc3)cs2)C1	SYBR Green	DD2	72 h, blood stage	pEC50	7.62
Cc1cc(Nc2ccc(S(F)(F)(F)(F)F)cc2)n2nc(C(C)(F)F)nc2n1	–	3D7	blood stage	pEC50	8.08
NC1=CC2=NCCc3c[nH]c(c32)C1=O	SYBR Green	W2	blood stage	pIC50	6.53
COCC(=O)N1CCCC(C(=O)NCc2nc(-c3ccccc3)cs2)C1 (racemic)	SYBR Green	DD2	72 h, blood stage	pEC50	6.72 to 6.85
O=C1C(NCCc2c[nH]c3ccccc23)=CC2=NCCc3c[nH]c1c32	SYBR Green	DD2	blood stage	pIC50	6.22
COCC(=O)N1CCC[C@H](C(=O)NCc2nc(-c3ccc(OC)cc3)cs2)C1	SYBR Green	DD2	72 h, blood stage	pEC50	7.70
